In ChEMBL document CHEMBL1122280, “Analogues of hycanthone and lucanthone as antitumor agents” (1983) one finds T/C data, which are given here for nine compounds.

The structures appear in SMILES notation.

The test system of assay [1] is P388. Description: In vivo antitumor activity against P-388 lymphocytic leukemia in mice treated with a dose of 50 mg/kg. It is filed as functional, Mus musculus. In outline:
(§1)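 Mice bearing P-388 leukemia were dosed once daily for 5 days, or once daily for 9 days for the two reference parent drugs. Activity is expressed as a T/C value.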

Assay [2] concerns P388. Description: In vivo antitumor activity against P-388 lymphocytic leukemia in mice treated with a dose of 25 mg/kg. It is filed as functional, Mus musculus. In outline:
as §1

Assay [3] concerns P388. Description: In vivo antitumor activity against P-388 lymphocytic leukemia in mice treated with a dose of 12.5 mg/kg. Type of assay: functional, Mus musculus. In outline: as §1
Assay [4] has as its system P388. Description: In vivo antitumor activity against P-388 lymphocytic leukemia in mice treated with a dose of 200 mg/kg for 5 days.
In assay [5] the test system is P388. Description: In vivo antitumor activity against P-388 lymphocytic leukemia in mice treated with a dose of 25 mg/kg for 2 days. It is filed as functional, Mus musculus. To be noted: in the assay text read “for 5 days” for “for 2 days”.
In assay [6] the test system is P388. Description: In vivo antitumor activity against P-388 lymphocytic leukemia in mice treated with a dose of 100 mg/kg for 2 days. Type of assay: functional, Mus musculus. To be noted: in the assay text read “for 5 days” for “for 2 days”.
The test system of assay [7] is P388. Description: In vivo antitumor activity against P-388 lymphocytic leukemia in mice treated with a dose of 50 mg/kg for 2 days. It is filed as functional, Mus musculus. To be noted: in the assay text read “for 5 days” for “for 2 days”.
Assay [8] concerns P388. Description: In vivo antitumor activity against P-388 lymphocytic leukemia in mice treated with a dose of 18.75 mg/kg for 2 days. Type of assay: functional, Mus musculus. The method, boiled down: (§2)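 P-388 leukemia-bearing mice received the drug on only 2 days, day 1 and day 4 after inoculation. Activity is expressed as a T/C value.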
In assay [9] the test system is P388. Description: In vivo antitumor activity against P-388 lymphocytic leukemia in mice treated with a dose of 75 mg/kg for 2 days. Type of assay: functional, Mus musculus. In outline:
as §2

The test system of assay [10] is P388. Description: In vivo antitumor activity against P-388 lymphocytic leukemia in mice treated with a dose of 37.5 mg/kg for 2 days. It is filed as functional, Mus musculus. The method, boiled down: as §2
The subject of assay [11] is P388. Description: In vivo antitumor activity against P-388 lymphocytic leukemia in mice treated with a dose of 9.88 mg/kg for 2 days. Type of assay: functional, Mus musculus. In outline:
as §2

The subject of assay [12] is P388. Description: In vivo antitumor activity against P-388 lymphocytic leukemia in mice treated with a dose of 100 mg/kg. Type of assay: functional, Mus musculus. In outline:
as §1

The subject of assay [13] is P388. Description: In vivo antitumor activity against P-388 lymphocytic leukemia in mice treated with a dose of 200 mg/kg. Type of assay: functional, Mus musculus. In outline: as §1
For assay [14], the system named is P388. Description: In vivo antitumor activity against P-388 lymphocytic leukemia in mice treated with a dose of 60 mg/kg. It is filed as functional, Mus musculus. In outline: as §1

In the case of `CCN(CC)CCNc1ccc(C)c2oc3ccc(O)cc3c(=O)c12`, the values for the T/C in the assay with P388 [1], in the assay on P388 [2] and in the assay with P388 [3] were 117, 106 and 106, respectively.
For the compound `CN(C)CCNc1ccc(CO)c2sc3ccc(O)cc3c(=O)c12`, the T/C in the assay with P388 [4] came out at 222; in the assay with P388 [5], 160; with P388 [6], 194; in the assay with P388 [7], 175.
As for `CCN(CC)CCNc1ccc(CO)c2sc3ccc(O)cc3c(=O)c12`, the T/C was determined as 207 in the assay with P388 [8], 207 in the assay on P388 [9], 179 in the assay with P388 [10] and 163 in the assay with P388 [11].
As for `Cc1ccc(NCCN(C)C)c2c(=O)c3cc(O)ccc3oc12`, the T/C is 108 in the assay on P388 [1], 106 with P388 [2] and 99 with P388 [3].
As for `CCN(CC)CCNc1ccc(CO)c2oc3ccc(O)cc3c(=O)c12`, the figures for the T/C in the assay with P388 [1], in the assay on P388 [12] and in the assay with P388 [13] were 181, 214 and 163, respectively.
Regarding `CN(C)CCNc1ccc(CO)c2sc3ccccc3c(=O)c12`, the results for the T/C in the assay with P388 [1], in the assay on P388 [12] and with P388 [2] were 114, 150 and 94, respectively.
As to `CN(C)CCNc1ccc(CO)c2oc3ccc(O)cc3c(=O)c12`, the T/C was 170 in the assay with P388 [1] and 128 in the assay on P388 [13].
Compound `CCN(CC)CCNc1ccc(CO)c2sc3ccccc3c(=O)c12` [HYCANTHONE] had a T/C in the assay on P388 [14] of 165.
On to `CCN(CC)CCNc1ccc(C)c2sc3ccccc3c(=O)c12` [LUCANTHONE], for which, in the assay with P388 [12], the T/C amounted to 158.
